From paper PMC10975593 (ACS Omega, 2024)
Read-outs that look alike come from different tables or passages of the source.

What was measured:
Staphylococcus aureus = assay: Disc diffusion antimicrobial test; format: cell-based; details: 24 h; for zone of inhibition at 100 µg/mL: Staphylococcus aureus, read-out: zone of inhibition (diameter of inhibition)
Procedure, shortened: (§1)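 Disc diffusion on nutrient agar, test compound at 100 μg/mL with DMSO as solvent. Plates incubated at 37 °C for 24 h after inoculation, then zone of inhibition measured and compared with standards. Controls were DMSO, amoxicillin, ciprofloxacin and tetracycline.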

A549 cancer cell line [1] = assay: MTT assay; format: cell-based; details: for IC50 / inhibition at 100 µM: Homo sapiens, A549, 72 h; for inhibition at 100 µM: read-out: experimental % of inhibition on A549 cancer cell line
Procedure, shortened: (§2)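 A549 in DMEM and MCF-7 in RPMI, each with 10% heat-inactivated FBS, 1% penicillin/streptomycin and 2 mmol/L glutamine at 37 °C, 5% CO2. Seeded at 2000 (A549) or 10,000 (MCF-7) cells/well and attached 24 h. Then 72 h with test compound at varying concentrations. MTT (5 mg/mL stock) added for 4 h at 37 °C, formazan dissolved in DMSO, absorbance read at 450/540 nm. Triplicates in three separate experiments.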

A549 cancer cell line [2] = details: cited from earlier work
MCF-7 cancer cell line = assay: MTT assay; format: cell-based
Procedure, shortened: as §2

PI3Kγ enzyme = PI3Kγ enzyme (Homo sapiens, UniProt P48736); assay: Adapta universal kinase assay, anti-PI3Kγ activity; format: biochemical
Chain of PI3Kγ enzyme (P48736 whole entry): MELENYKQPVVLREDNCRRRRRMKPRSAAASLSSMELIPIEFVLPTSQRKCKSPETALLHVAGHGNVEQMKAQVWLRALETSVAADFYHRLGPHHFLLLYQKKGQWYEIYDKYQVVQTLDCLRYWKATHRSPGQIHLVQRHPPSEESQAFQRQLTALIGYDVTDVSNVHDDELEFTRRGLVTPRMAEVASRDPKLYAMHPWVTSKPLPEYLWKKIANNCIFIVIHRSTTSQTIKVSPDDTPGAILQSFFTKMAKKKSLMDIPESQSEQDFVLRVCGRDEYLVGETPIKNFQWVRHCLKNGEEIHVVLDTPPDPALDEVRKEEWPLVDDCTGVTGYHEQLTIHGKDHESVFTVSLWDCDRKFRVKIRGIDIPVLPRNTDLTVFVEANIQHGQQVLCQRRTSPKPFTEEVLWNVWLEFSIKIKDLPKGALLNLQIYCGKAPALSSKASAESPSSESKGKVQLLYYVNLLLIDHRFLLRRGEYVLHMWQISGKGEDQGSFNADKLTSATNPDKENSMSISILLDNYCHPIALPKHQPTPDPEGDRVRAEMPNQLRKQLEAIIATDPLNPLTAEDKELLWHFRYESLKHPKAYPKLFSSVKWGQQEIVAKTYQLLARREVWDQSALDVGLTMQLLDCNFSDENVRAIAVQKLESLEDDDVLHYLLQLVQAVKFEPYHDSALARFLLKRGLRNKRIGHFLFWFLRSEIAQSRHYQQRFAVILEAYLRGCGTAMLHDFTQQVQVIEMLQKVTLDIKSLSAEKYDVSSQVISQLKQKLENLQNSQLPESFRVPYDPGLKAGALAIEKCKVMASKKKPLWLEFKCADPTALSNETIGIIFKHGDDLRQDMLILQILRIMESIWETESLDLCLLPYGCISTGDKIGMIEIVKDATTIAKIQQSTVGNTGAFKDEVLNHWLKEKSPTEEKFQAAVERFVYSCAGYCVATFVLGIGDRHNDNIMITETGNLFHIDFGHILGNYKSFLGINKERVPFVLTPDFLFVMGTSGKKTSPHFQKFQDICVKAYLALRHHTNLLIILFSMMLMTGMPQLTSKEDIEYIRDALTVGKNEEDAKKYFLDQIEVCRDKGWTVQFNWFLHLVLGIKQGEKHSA
Procedure, shortened: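 Adapta ADP-detection TR-FRET immunoassay with test compound at 100 μM. The kinase reaction runs 60 min. It is then stopped by a detection solution of EDTA, europium-labelled anti-ADP antibody and Alexa Fluor 647-labelled ADP tracer. ADP formed displaces the tracer and lowers the TR-FRET signal. ADP formation is calculated from the emission ratio.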

Fibro cell line = assay: % inhibition on normal cell line; format: cell-based; details: for inhibition at 10 µM: read-out: %inhibition at 10 μM; for inhibition at 100 µM: read-out: %inhibition at 100 μM
Escherichia coli = assay: Disc diffusion antimicrobial test; format: cell-based; details: 24 h; for zone of inhibition at 100 µg/mL: Escherichia coli, read-out: zone of inhibition (diameter of inhibition)
Procedure, shortened: as §1

[3] = read-out: % of inhibition (mean) against PI3Kγ enzyme
[4] = read-out: % of inhibition against PI3Kγ enzyme, point 1
[5] = read-out: % of inhibition against PI3Kγ enzyme, point 2

Row | Compound | inhibition at 100 µM (PI3Kγ enzyme; [3]) | inhibition at 100 µM (PI3Kγ enzyme; [4]) | inhibition at 100 µM (PI3Kγ enzyme; [5]) | zone of inhibition at 100 µg/mL (Staphylococcus aureus) | inhibition at 100 µM (A549 cancer cell line [1]) | inhibition at 10 µM (Fibro cell line) | inhibition at 100 µM (Fibro cell line) | zone of inhibition at 100 µg/mL (Escherichia coli) | also measured
1 | CC1(C)S[C@@H]2[C@H](NC(=O)[C@H](N)c3ccc(O)cc3)C(=O)N2[C@H]1C(=O)O [Amoxicillin, reference compound] | – | – | – | 22 mm | – | – | – | – | –
2 | COc1cccc2c1C(=O)c1c(O)c3c(c(O)c1C2=O)C[C@@](O)(C(=O)CO)C[C@@H]3O[C@H]1C[C@H](N)[C@H](O)[C@H](C)O1 [Doxorubicin, reference compound] | – | – | – | – | 82.2% | – | – | – | IC50 (A549 cancer cell line [1]): 16.6 µM; IC50 (A549 cancer cell line [2]; read-out: reported IC50 against A549): 0.071 µM
3 | CN(C)C1CCN(C(=O)c2ccc(NC(=O)Nc3ccc(-c4nc(N5CCOCC5)nc(N5CCOCC5)n4)cc3)cc2)CC1 [Gedatolisib, reference compound] | – | – | – | – | – | – | – | – | IC50 (MCF-7 cancer cell line; Homo sapiens, MCF7, 72 h): 13.1 µM; IC50 (A549 cancer cell line [1]): 16.5 µM; IC50 (A549 cancer cell line [2]; read-out: reported IC50): 9.05 µM
4 | O=C(CNC1CCCCC1)Nc1nc2ccccc2s1 [OMS1, N-(1,3-benzothiazol-2-yl)-2-(cyclohexylamino)acetamide] | 47% | 54% | 40% | 22 mm | 1.72% | 0.85% | 13% | 0 mm | –
5 | O=C(CNc1ccc(F)cc1)Nc1nc2ccccc2s1 [OMS3, N-(1,3-benzothiazol-2-yl)-2-(4-fluoroanilino)acetamide] | 24% | 20% | 28% | 15 mm | 2.8% | 10.3% | 63.8% | 0 mm | –
6 | O=C(CNc1ccc(I)cc1)Nc1nc2ccccc2s1 [OMS4, N-(1,3-benzothiazol-2-yl)-2-(4-iodoanilino)acetamide] | 0% | 0% | 0% | 10 mm | -2.32% | 1.32% | 27.6% | 0 mm | –
7 | NS(=O)(=O)c1ccc(NCC(=O)Nc2nc3ccccc3s2)cc1 [OMS6, N-(1,3-benzothiazol-2-yl)-2-(4-sulfamoylanilino)acetamide] | 13% | 3% | 22% | 0 mm | 39.6% | 1.52% | 62.7% | 0 mm | –
8 | CNC(=O)c1cc(Oc2ccc(NC(=O)Nc3ccc(Cl)c(C(F)(F)F)c3)cc2)ccn1 [Sorafenib, reference compound] | – | – | – | – | – | 10.7% | 26.3% | – | –
9 | N-(benzo[d]thiazol-2-yl)-2-(4-(2-oxo-2-(piperazin-1-yl)ethyl)piperazin-1-yl)acetamide [OMS15] | – | – | – | – | – | – | – | – | % of inhibition against PI3Kγ enzyme, point 1 (PI3Kγ enzyme; 100 μM): 0%; % of inhibition against PI3Kγ enzyme, point 2 (PI3Kγ enzyme; 100 μM): 0%; % of inhibition (mean) against PI3Kγ enzyme (PI3Kγ enzyme; 100 μM, mean of 2 trials): 0%; experimental % of inhibition on MCF-7 cancer cell line (MCF-7 cancer cell line; 100 μM, 72 h, MTT): –23.63%; experimental % of inhibition on A549 cancer cell line (A549 cancer cell line [1]; 100 μM, 72 h, MTT): 56.69%; zone of inhibition (diameter of inhibition) (Staphylococcus aureus; disc diffusion, 100 μg/mL, S. aureus): 0 mm; %inhibition at 10 μM (Fibro cell line; Fibro cell line (normal), 10 μM): 34.8%; %inhibition at 100 μM (Fibro cell line; Fibro cell line (normal), 100 μM): 70%; zone of inhibition (diameter of inhibition) (Escherichia coli; disc diffusion, 100 μg/mL, E. coli): 0 mm

Further lines, with some results ahead:

Row | inhibition at 100 µM (PI3Kγ enzyme; [3]) | inhibition at 100 µM (PI3Kγ enzyme; [4]) | inhibition at 100 µM (PI3Kγ enzyme; [5]) | Compound | zone of inhibition at 100 µg/mL (Staphylococcus aureus) | inhibition at 100 µM (A549 cancer cell line [1]) | inhibition at 10 µM (Fibro cell line) | inhibition at 100 µM (Fibro cell line) | zone of inhibition at 100 µg/mL (Escherichia coli) | also measured
10 | 25% | 29% | 22% | N=C(N)NS(=O)(=O)c1ccc(NCC(=O)Nc2nc3ccccc3s2)cc1 [OMS7, N-(1,3-benzothiazol-2-yl)-2-[4-(carbamimidoylsulfamoyl)anilino]acetamide] | 0 mm | -3.59% | 1.88% | 16.4% | 0 mm | –
11 | 0% | 0% | 0% | O=C(CNc1ccc(S(=O)(=O)Nc2ccccn2)cc1)Nc1nc2ccccc2s1 [OMS8, N-(1,3-benzothiazol-2-yl)-2-{4-[(pyridine-2-yl)sulfamoyl]anilino}acetamide] | 0 mm | 11.2% | 8.62% | 43.3% | 0 mm | –
12 | 2% | 0% | 3% | O=C(CN1CCOCC1)Nc1nc2ccccc2s1 [OMS9, N-(1,3-benzothiazol-2-yl)-2-(morpholin-4-yl)acetamide] | 0 mm | 17.2% | 11.8% | 3.11% | 0 mm | –
13 | 2% | 3% | 0% | O=C(CN1CCN(c2cccc(O)c2)CC1)Nc1nc2ccccc2s1 [OMS10, N-(1,3-benzothiazol-2-yl)-2-[4-(3-hydroxyphenyl)piperazin-1-yl]acetamide] | 11 mm | 38.1% | 15.9% | 44.1% | 0 mm | –
14 | 3% | 6% | 0% | O=C(CN1CCN(c2ccc([N+](=O)[O-])cc2)CC1)Nc1nc2ccccc2s1 [OMS11, N-(1,3-benzothiazol-2-yl)-2-[4-(4-nitrophenyl)piperazin-1-yl]acetamide] | 0 mm | 22% | 21.3% | 19.2% | 0 mm | –
15 | 16% | 28% | 4% | O=C(CN1CCN(c2ccccc2O)CC1)Nc1nc2ccccc2s1 [OMS12, N-(1,3-benzothiazol-2-yl)-2-[4-(2-hydroxyphenyl)piperazin-1-yl]acetamide] | 20 mm | 48.5% | 24.3% | 22.2% | 0 mm | –
16 | 3% | -2% | 8% | O=C(CN1CCN(c2ccccn2)CC1)Nc1nc2ccccc2s1 [OMS13, N-(1,3-benzothiazol-2-yl)-2-[4-(pyridin-2-yl)piperazin-1-yl]acetamide] | 0 mm | 26.9% | 21.1% | 13.8% | 0 mm | –
17 | 1% | 2% | 0% | O=C(CN1CCN(CC(=O)Nc2nc3ccccc3s2)CC1)Nc1nc2ccccc2s1 [OMS16, 2,2′-(piperazine-1,4-diyl)bis(N-(benzo[d]thiazol-2-yl)acetamide)] | 0 mm | 56.6% | 53.8% | 70.1% | 0 mm | –
